Results from ChEMBL document CHEMBL1123394, “Systematic synthesis and biological evaluation of alpha- and beta-D-xylofuranosyl nucleosides of the five naturally occurring bases in nucleic acids and related analogues” (J Med Chem, 1986).

Legend:
Vero [1] = assay: Antiviral activity was measured against Reo virus-1 in african green monkey kidney (Vero B) cells.; assay type: functional; settings: Chlorocebus sabaeus
Outline: (§1)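 Inhibition of virus-induced cytopathogenicity scored in cell culture monolayers. Test compounds dissolved in growth medium at 100, 10, or 1 μg/mL or less.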

WI-38 [2] = assay: Antiviral activity was measured against Rhino virus-1A in human diploid (WI-38) cells.; assay type: functional; outline: as §1
HeLa [3] = assay: Concentration required for microscopically detectable alteration of the normal cell morphology in HeLa cells.; assay type: functional; settings: Homo sapiens
Outline: (§2)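 Host-cell morphology inspected microscopically for detectable alteration, with compounds in growth medium at up to 200 or 400 μg/mL.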

[4] = Antiviral activity was measured against Herpes simplex virus (HSV-1 KOS) in rabbit kidney cells.; assay type: functional; settings: Oryctolagus cuniculus
Outline: (§3)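 Inhibition of virus-induced cytopathogenicity in cell culture. Compounds were dissolved in growth medium at 100, 10 or 1 μg/mL or less.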

WI-38 [5] = assay: Concentration required for microscopically detectable alteration of the normal cell morphology in Wi-38 cells.; assay type: functional; settings: Homo sapiens; outline: as §2
HeLa [6] = assay: Antiviral activity was measured against Coxsackie virus B4 in HeLa cells.; assay type: functional; settings: Homo sapiens; outline: as §3
Vero [7] = assay: Antiviral activity was measured against Sindbis virus in african green monkey kidney (Vero B) cells.; assay type: functional; settings: Chlorocebus sabaeus; outline: as §1
Vero [8] = assay: Antiviral activity was measured against forest virus in african green monkey kidney (Vero B) cells.; assay type: functional; settings: Chlorocebus sabaeus; outline: as §1
Vero [9] = assay: Antiviral activity was measured against Parainfluenza virus-3 in african green monkey kidney (Vero B) cells.; assay type: functional; settings: Chlorocebus sabaeus; outline: as §1
WI-38 [10] = assay: Antiviral activity was measured against Rhino virus-9 in human diploid (WI-38) cells.; assay type: functional; outline: as §1
[11] = Concentration required for microscopically detectable alteration of the normal cell morphology in PRK cells.; assay type: functional; settings: Oryctolagus cuniculus; outline: as §2
[12] = Antiviral activity was measured against Herpes simplex virus (HSV-2 G) in rabbit kidney cells.; assay type: functional; settings: Oryctolagus cuniculus; outline: as §1
Vero [13] = assay: Antiviral activity was measured against Coxsackie virus B4 in african green monkey kidney (Vero B) cells.; assay type: functional; settings: Chlorocebus sabaeus; outline: as §1
Vero [14] = assay: Concentration required for microscopically detectable alteration of the normal cell morphology in Vero B cells.; assay type: functional; settings: Chlorocebus sabaeus; outline: as §2
HeLa [15] = assay: Antiviral activity was measured against vesicular stomatitis virus in HeLa cells.; assay type: functional; settings: Homo sapiens; outline: as §3
[16] = Antiviral activity was measured against vesicular stomatitis virus in rabbit kidney cells.; assay type: functional; settings: Oryctolagus cuniculus; outline: as §3
[17] = Antiviral activity was measured against vaccinia virus in rabbit kidney cells.; assay type: functional; settings: Oryctolagus cuniculus; outline: as §3
[18] = Antiviral activity was measured against Vaccinia virus in rabbit kidney cells.; assay type: functional; settings: Oryctolagus cuniculus; outline: as §3
Mus musculus [19] = assay: Toxicity of compound against mice was determined at a concentration of 750 mg/kg; assay type: organism-based; design: dose 750 mg/kg; settings: in vivo
Outline: (§4)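 Swiss mice (20-24 g) received a single intraperitoneal dose of 100-2,000 mg/kg. Compound was suspended in distilled water containing 0.2 g Tween 80 and 0.2 g (carboxymethyl)cellulose per 100 mL. Mice were followed for 14 days for acute toxicity.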

Mus musculus [20] = assay: Toxicity of compound against mice was determined at a concentration of 100 mg/kg; assay type: organism-based; design: dose 100 mg/kg; settings: in vivo; outline: as §4
Mus musculus [21] = assay: Toxicity of compound against mice was determined at a concentration of 250 mg/kg; assay type: organism-based; design: dose 250 mg/kg; settings: in vivo; outline: as §4

Compound	MCC (Vero [1])	MCC (WI-38 [2])	MCC (HeLa [3])	MCC [4]	MCC (WI-38 [5])	MCC (HeLa [6])	MCC (Vero [7])	MCC (Vero [8])	MCC (Vero [9])	MCC (WI-38 [10])	MCC [11]	MCC [12]	MCC (Vero [13])	MCC (Vero [14])	other results
NC(=O)c1ncn([C@H]2O[C@H](CO)[C@H](O)[C@H]2O)c1N	> 400 µg/mL	> 400 µg/mL	> 400 µg/mL	> 400 µg/mL	> 400 µg/mL	> 400 µg/mL	> 400 µg/mL	> 400 µg/mL	> 400 µg/mL	> 400 µg/mL	> 400 µg/mL	> 400 µg/mL	> 300 µg/mL	> 400 µg/mL	
Nc1nccc2c1ncn2[C@@H]1C[C@H](CO)[C@@H](O)[C@H]1O [3-DEAZAARISTEROMYCIN A]	2 µg/mL	> 400 µg/mL	≥ 400 µg/mL	> 400 µg/mL	> 400 µg/mL	> 400 µg/mL	> 400 µg/mL	> 400 µg/mL	0.2 µg/mL	> 400 µg/mL	> 400 µg/mL	> 400 µg/mL	0.7 µg/mL	≥ 400 µg/mL	MCC (HeLa [15]): 2 µg/mL; MCC [16]: 0.7 µg/mL; MCC [17]: 2 µg/mL
Nc1nc(S)c2ncn(C3O[C@H](CO)[C@H](O)[C@H]3O)c2n1 (some centres not stated)	> 200 µg/mL	> 200 µg/mL	≥ 200 µg/mL	> 400 µg/mL	≥ 400 µg/mL	> 200 µg/mL	> 200 µg/mL	> 200 µg/mL	> 200 µg/mL	> 200 µg/mL	> 400 µg/mL	> 400 µg/mL	> 200 µg/mL	≥ 200 µg/mL	
Cc1cn([C@@H]2O[C@H](CO)[C@@H](O)[C@H]2O)c(=O)[nH]c1=O	> 400 µg/mL	> 400 µg/mL	> 400 µg/mL	> 400 µg/mL	> 400 µg/mL	> 400 µg/mL	> 400 µg/mL	> 400 µg/mL	> 400 µg/mL	> 400 µg/mL	> 400 µg/mL	> 400 µg/mL	> 400 µg/mL	> 400 µg/mL	
O=c1ccn(C2O[C@H](CO)[C@H](O)[C@H]2O)c(=O)[nH]1 (some centres not stated)	> 400 µg/mL	> 400 µg/mL	> 400 µg/mL	300 µg/mL	> 400 µg/mL	> 400 µg/mL	> 400 µg/mL	> 400 µg/mL	> 400 µg/mL	> 400 µg/mL	> 400 µg/mL	300 µg/mL	> 400 µg/mL	> 400 µg/mL	MCC [16]: > 200 µg/mL; MCC [18]: 150 µg/mL
Nc1nc2c(ncn2[C@@H]2O[C@H](CO)[C@H](O)[C@H]2O)c(=O)[nH]1															No. of dead mice (Mus musculus [19]): 8; No. of dead mice (Mus musculus [20]): 2; No. of dead mice (Mus musculus [21]): 5
Nc1nc(O)c2c(n1)[nH]c[n+]2C1O[C@H](CO)[C@H](O)[C@H]1O (some centres not stated)	> 200 µg/mL	> 200 µg/mL	> 400 µg/mL	> 400 µg/mL	> 400 µg/mL	> 400 µg/mL	> 200 µg/mL	> 200 µg/mL	> 200 µg/mL	> 200 µg/mL	> 400 µg/mL	> 400 µg/mL	> 200 µg/mL	400 µg/mL	
